Reference: ChEMBL document CHEMBL1134852, “A new class of potent nonpeptide luteinizing hormone-releasing hormone (LHRH) antagonists: design and synthesis of 2-phenylimidazo[1,2-a]pyrimidin-5-ones” (Bioorg Med Chem Lett, 2002)

Molecular target: T1, Gonadotropin-releasing hormone receptor (Homo sapiens, UniProt P30968)
T1 sequence (P30968 whole entry): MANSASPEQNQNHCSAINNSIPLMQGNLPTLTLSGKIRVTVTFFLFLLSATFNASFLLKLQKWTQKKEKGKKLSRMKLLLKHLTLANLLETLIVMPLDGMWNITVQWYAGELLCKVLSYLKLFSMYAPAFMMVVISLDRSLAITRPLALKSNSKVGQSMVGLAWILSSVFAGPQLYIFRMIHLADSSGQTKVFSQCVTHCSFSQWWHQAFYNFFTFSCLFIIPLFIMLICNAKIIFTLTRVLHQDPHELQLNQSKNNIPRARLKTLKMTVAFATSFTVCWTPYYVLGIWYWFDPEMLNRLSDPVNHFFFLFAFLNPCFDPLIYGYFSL
Assay: In vitro inhibition of specific [125I]leuprorelin binding to the cloned human LHRH receptor expressed in chinese hamster ovary cells
Assay type: cell-based, CHO
Summary of the method: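 Membranes from CHO cells expressing the receptor (0.2 mg/mL) incubated with [125I][Tyr5]leuprorelin (0.12–0.15 nM) and varied test compound, 60 min at 25 °C, Tris 25 mM/EDTA/0.1% BSA/protease inhibitors buffer, pH 7.5. Stopped with ice-cold buffer, filtered on PEI-coated glass fibre, radioactivity counted. Nonspecific binding with […] unlabeled leuprorelin; IC50 from pseudo-Hill fit.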

Compound | IC50 [nM]
CCOC(=O)c1cn(Cc2c(F)cccc2F)c2nc(-c3ccc(NC(=O)CC)cc3)c(CN(C)Cc3ccccc3)n2c1=O | 10
CCOC(=O)c1cn(Cc2c(F)cccc2F)c2nc(-c3ccc(NC(=O)c4ccccc4)cc3)c(CN(C)Cc3ccccc3)n2c1=O | 20
CCOC(=O)c1cn(Cc2c(F)cccc2F)c2nc(-c3ccc(NC(=O)C(C)C)cc3)c(CN(C)Cc3ccccc3)n2c1=O | 30
CONC(=O)Nc1ccc(-c2nc3n(Cc4c(F)cccc4F)cc(C(=O)OC(C)C)c(=O)n3c2CN(C)Cc2ccccc2)cc1 | 0.4
CCOC(=O)c1cn(Cc2c(F)cccc2F)c2nc(-c3ccc(NC(=O)C4CC4)cc3)c(CN(C)Cc3ccccc3)n2c1=O | 5
CCNC(=O)Nc1ccc(-c2nc3n(Cc4c(F)cccc4F)cc(C(=O)OC(C)C)c(=O)n3c2CN(C)Cc2ccccc2)cc1 | 0.3
C=CC(=O)Nc1ccc(-c2nc3n(Cc4c(F)cccc4F)cc(C(=O)OCC)c(=O)n3c2CN(C)Cc2ccccc2)cc1 | 3
CCOC(=O)c1cn(Cc2c(F)cccc2F)c2nc(-c3ccc(NC(=O)NOC)cc3)c(CN(C)Cc3ccccc3)n2c1=O | 0.7
CCOC(=O)c1cn(Cc2c(F)cccc2F)c2nc(-c3ccc(NC(=O)c4ccsc4)cc3)c(CN(C)Cc3ccccc3)n2c1=O | 7
CCOC(=O)c1cn(Cc2c(F)cccc2F)c2nc(-c3ccc(NC(=O)c4ccoc4)cc3)c(CN(C)Cc3ccccc3)n2c1=O | 3
